Measurements taken from ChEMBL document CHEMBL1156237, “Antiviral activity of benzimidazole derivatives. II. Antiviral activity of 2-phenylbenzimidazole derivatives” (Bioorg Med Chem, 2010).
Active and inactive are the calls of the source.

Columns and labels:
[1] = Cytotoxicity against african green monkey Vero cells; format: cell-based; settings: chlorocebus sabaeus
Outline: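 Vero 76 monolayers exposed to serial compound dilutions, run in parallel on the same 24-well plates as the plaque-reduction assays. CC50 is the concentration reducing viability of mock-infected cells by 50%.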

[2] = Cytotoxicity against BHK cells after 48 to 96 hrs by MTT assay; format: cell-based, Mesocricetus auratus; settings: hamster
Outline: (§1)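 Cell seeding: MDBK at 6 × 10^5 cells/mL in MEM-E with 10% horse serum and 1 mM Na pyruvate; BHK at 1 × 10^6 cells/mL in MEM-E with 10% FBS. Serial compound dilutions, 37 °C, 5% CO2. Viability of mock-infected cells by MTT after 48–96 h; CC50 is the concentration reducing viability by 50%.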

[3] = tested on: Respiratory syncytial virus; assay: Antiviral activity against RSV A2 infected in african green monkey Vero cells after 5 days by plaque reduction assay; format: functional, organism-based; settings: for EC50: human respiratory syncytial virus, A2, Vero, 120 h
Outline: (§2)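 Plaque reduction assay. Vero 76 cells at 2 × 10^5/well, grown overnight to confluence in D-MEM with 10% FBS. Infected 2 h with 50–100 PFU/well, unadsorbed virus removed. Overlay of D-MEM with 1% inactivated FBS and 0.75% methylcellulose, with or without serial compound dilutions. Incubated at 37 °C for 3 days (HSV-1 KOS, CVB-2 Ohio-1) or 5 days (RSV A2). Fixed and stained with crystal violet in 50% ethanol; plaques counted; EC50 by linear regression.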

Yellow fever virus = assay: Antiviral activity against Yellow fever virus 17D infected in BHK cells assessed as protection from virus-induced cytopathogenicity after 3 to 4 days by MTT method; format: functional, organism-based
Vaccinia virus = assay: Antiviral activity against Vaccinia virus Elstree-Lister infected in african green monkey Vero cells after 3 days by plaque reduction assay; format: functional, organism-based; settings: Orthopoxvirus vaccinia; for EC50: 72 h
[4] = tested on: Mammalian orthoreovirus 1; assay: Antiviral activity against Reovirus 1 3651 infected in BHK21 cells assessed as protection from virus-induced cytopathogenicity after 3 to 4 days by MTT method; format: functional, organism-based; settings: for Activity: BHK-21
Poliovirus 1 = assay: Antiviral activity against Polio virus type1 Sabin strain Chat infected in african green monkey Vero cells after 2 days by plaque reduction assay; format: functional, organism-based, Human poliovirus 1 strain Sabin; settings: Enterovirus C, 48 h
[5] = tested on: Bovine viral diarrhea virus 1; assay: Antiviral activity against Bovine viral diarrhea virus NADL infected in MDBK cells assessed as protection from virus-induced cytopathogenicity after 3 to 4 days by MTT method; format: functional, organism-based, Bovine viral diarrhea virus 1-NADL; settings: Bovine viral diarrhea virus isolates and strains, MDBK
Outline: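 Cytopathogenicity protection assay. MDBK cells at 3 × 10^4/well, grown overnight to confluence. Infected with BVDV NADL at m.o.i. 0.01 in MEM-E with 0.5% inactivated FBS, 1 mM Na pyruvate and 1% kanamycin. Serial compound dilutions added after 1 h. After 3–4 days at 37 °C, viability read by MTT; EC50 is the concentration giving 50% protection.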

[6] = tested on: Human immunodeficiency virus 1; assay: Antiviral activity against HIV1 3B infected in human MT4 cells assessed as protection from virus-induced cytopathogenicity after 4 days by MTT method; format: functional, organism-based
Outline: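 MT-4 cells, 1 × 10^4/well in RPMI with or without serial compound dilutions, infected with HIV-1 IIIB, 100 CCID50 (m.o.i. 0.01). Protection from virus-induced cytopathogenicity read by MTT.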

[7] = Cytotoxicity against human MT4 cells after 96 hrs by MTT assay; format: cell-based; settings: MT4 cells
Outline: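 Exponentially growing MT-4 cells at 1 × 10^5 cells/mL in RPMI-1640 with 10% FCS, exposed to serial compound dilutions at 37 °C, 5% CO2. Viability by MTT after 96 h; CC50 is the concentration reducing viability of mock-infected cells by 50%.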

[8] = tested on: Vesicular stomatitis virus; assay: Antiviral activity against VSV Indiana lab infected in african green monkey Vero cells after 2 days by plaque reduction assay; format: functional, organism-based
Coxsackievirus B2 = assay: Antiviral activity against Human coxsackievirus B2 Ohio-1 infected in african green monkey Vero cells after 3 days by plaque reduction assay; format: functional, organism-based, Coxsackievirus B2 (strain Ohio-1); settings: Enterovirus B, Vero, 72 h; outline: as §2
[9] = Cytotoxicity against MDBK cells after 48 to 96 hrs by MTT assay; format: cell-based, Bos taurus; settings: cattle, MDBK cells; outline: as §1
Human alphaherpesvirus 1 = assay: Antiviral activity against HSV1 KOS infected in african green monkey Vero cells after 3 days by plaque reduction assay; format: functional, organism-based; settings: Human alphaherpesvirus 1, KOS, 72 h; outline: as §2

SMILES	CC50 [1] [µM]	CC50 [2] [µM]	Activity [3]	EC50 (Yellow fever virus) [µM]	Activity (Vaccinia virus)	Activity [4]	EC50 (Poliovirus 1) [µM]	EC50 [5] [µM]	Activity [6]	CC50 at 96 h [7] [µM]	Activity [8]	EC50 (Coxsackievirus B2) [µM]	CC50 [9] [µM]	EC50 (Human alphaherpesvirus 1) [µM]	EC50 ([4]; Mammalian orthoreovirus 1, 3651, BHK-21) [µM]	EC50 [3] [µM]	EC50 (Vaccinia virus) [µM]
CC(=O)Nc1ccc(-c2nc3cc(C(F)(F)F)ccc3n2C23CC4CC(CC(C4)C2)C3)cc1	> 100	> 100	inactive	> 100	inactive	inactive	> 100	> 82	inactive	28	inactive	> 100	82	> 100			
Cn1c(-c2ccc(NC(=O)CN3CCCC3)cc2)nc2cc(C(F)(F)F)ccc21	> 100	27	inactive	> 27	inactive	inactive	50	7	inactive	16	inactive	13	65	51			
Nc1ccc(-c2nc3cc(C(F)(F)F)ccc3n2C2CCCCC2)cc1	> 100	> 100	inactive	> 100	inactive	inactive	> 100	> 100	inactive	44	inactive	> 100	> 100	> 100			
Nc1ccc(-c2nc3ccccc3[nH]2)cc1	> 100	> 100		> 100			> 100	16	inactive	81	inactive	19	> 100	> 100	85		
COc1cc(-c2nc3cc(C(F)(F)F)ccc3[nH]2)cc(OC)c1OC	29	31		> 31			> 29	> 18	inactive	4	inactive	11	18	> 29		> 29	> 29
COc1ccc(-c2nc3cc(C(F)(F)F)ccc3[nH]2)c(N)c1	50	≥ 100		20			18	> 4	inactive	5	inactive	6	4	> 50		> 50	> 50
O=[N+]([O-])c1ccccc1-c1nc2ccccc2[nH]1	> 100	> 100		> 100			> 100	> 100	inactive	60	inactive	> 100	> 100	> 100		40	> 100
COc1ccc(-c2nc3cc(C(F)(F)F)ccc3[nH]2)c(OC)c1OC	70	32		> 32			42	> 100	inactive	93	inactive	16	> 100	> 70		> 70	> 70
Fc1cccc(F)c1-c1nc2cc(C(F)(F)F)ccc2[nH]1	25	≥ 100		> 100			> 25	> 100	inactive	100	inactive	> 25	≥ 100	> 25		> 25	> 25
